APJ antagonist – antagonists of human apelin receptor APJ, primary screen, CHO-K1 cells, beta-arrestin complementation, luminescence. P35414. inhibition, % at 20 µM. actives 0.32% (n = 330,000). AID 2521, 2010;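 active = inhibition above about 40% at 20 µM, limit read from the data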;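 also: cells challenged with 10 nM apelin-13 agonist together with compound; plate controls were apelin-13 plus DMSO wells for no effect and DMSO wells lacking apelin-13 for full effect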
APJ ag – agonists of human apelin receptor APJ, primary screen, CHO-K1 cells, PathHunter beta-arrestin, luminescence. P35414. 0% DMSO wells, 100% apelin. activation, % at 20 µM. actives 0.11% (n = 330,000). AID 2520, 2010;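 active = activation more than six SD over the plate average, tested at 20 µM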;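 also: 0% = DMSO alone and 100% = apelin-13 at 10 nM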
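Test system: CHO-K1 APJ beta-arrestin complementation cell line | Compound: Single test compound dose, 20 µM final, 1% DMSO | Incubation: Compound 90 min 25 °C, reagent 1 h | Measured by: beta-gal luminescence | Read-out basis: APJ–arrestin association signal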
HTR2A ag – mouse Htr2a agonists via beta-arrestin recruitment, primary screen, cell-based, luminescence | actives 0.66% (n = 360,000) | activation, % at 7.6 µM | AID 624169, 2012 | CHO-K1 mHTR2A beta-arrestin complementation; percent of 30 µM serotonin response;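 active = activation above a run cutoff, the mean activation of all tested compounds plus 3 SD, cut at about 14% in these data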;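 also: 0% = plate median of compound wells and 100% = 30 µM serotonin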
CCR6 antagonist – CCR6 receptor antagonists, primary screen, cell-based, CHO-K1, luminescence, beta-arrestin, uHTS | inhibition, % at 20 µM | actives 0.49% (n = 340,000) | AID 493098, 2011 | CHO-K1 CCR6 PathHunter beta-arrestin, CCL20-stimulated;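 active = compounds whose inhibition of the agonist-driven luminescence signal at 20 µM reaches about 50%, limit read from the data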;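 also: cells stimulated with CCL20 at 14 nM final; plate controls were DMSO with CCL20 for no effect and DMSO without agonist for full effect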
Target sequence (P51684 whole entry, looked up): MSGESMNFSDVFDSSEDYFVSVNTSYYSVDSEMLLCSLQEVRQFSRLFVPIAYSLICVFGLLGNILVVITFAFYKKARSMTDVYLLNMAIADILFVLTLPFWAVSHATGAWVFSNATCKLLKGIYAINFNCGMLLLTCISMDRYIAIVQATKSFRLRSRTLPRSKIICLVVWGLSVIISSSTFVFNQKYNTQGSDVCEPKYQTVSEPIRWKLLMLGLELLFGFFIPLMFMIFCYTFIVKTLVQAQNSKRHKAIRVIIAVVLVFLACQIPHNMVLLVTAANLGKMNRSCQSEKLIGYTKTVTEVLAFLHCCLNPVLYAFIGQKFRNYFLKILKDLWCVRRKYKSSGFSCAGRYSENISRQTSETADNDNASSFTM
NTR1 ag – agonists of human NTR1, primary screen, imaging, U2OS cells, beta-arrestin-GFP, high content; Neurotensin receptor type 1 (Homo sapiens), P30989; NTR1-U2OS beta-arrestin-GFP spot imaging, agonist mode; activation, % at 20 µM; actives 0.17% (n = 330,000);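 active = activation at or above 40% of the spot to cytoplasm intensity ratio, with at least 20 cells analyzed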;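 also: 0% = DMSO without peptide and 100% = 100 nM NTR1 peptide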
CXCR6 block – CXCR6 receptor inhibitors, primary screen, cell-based, beta-arrestin, luminescence, CHO-K1 PathHunter, 1536-well | inhibition, % at 20 µM | C-X-C chemokine receptor type 6 (Homo sapiens), O00574 | AID 602244, 2012 | actives 0.36% (n = 360,000); in the data active = inhibition above about 34%, passing the limit was not always enough;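 also: antagonist mode with CXCL16 agonist at 10 nM final; 0% = 10 nM CXCL16 with DMSO and 100% = unstimulated wells without agonist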
Target sequence (O00574 whole entry, looked up): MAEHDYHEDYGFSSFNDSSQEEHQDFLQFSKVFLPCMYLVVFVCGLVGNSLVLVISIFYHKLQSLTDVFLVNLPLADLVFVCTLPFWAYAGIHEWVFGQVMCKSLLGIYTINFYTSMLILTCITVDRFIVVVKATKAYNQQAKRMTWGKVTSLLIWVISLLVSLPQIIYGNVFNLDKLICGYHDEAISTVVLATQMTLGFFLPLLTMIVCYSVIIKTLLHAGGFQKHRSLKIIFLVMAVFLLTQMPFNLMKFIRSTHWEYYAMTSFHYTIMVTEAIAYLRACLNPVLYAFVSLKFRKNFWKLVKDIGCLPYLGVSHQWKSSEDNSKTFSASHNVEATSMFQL
NTR1 ag conf – NTR1 agonists, single-dose retest, confirmation, imaging, U2OS cells, beta-arrestin-GFP, single concentration. activation, % at 20 µM. AID 504550, 2011. shares compounds with NTR1 ag. NTR1-U2OS beta-arrestin-GFP translocation imaging. actives 38% (n = 480);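 active = mean activation at 20 µM of at least 40%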;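 also: 0% = DMSO without peptide and 100% = 100 nM NTR1 peptide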
CXCR6 confirm – CXCR6 receptor antagonists, confirmation, cell-based, single concentration, beta-arrestin, luminescence | CHO-K1 CXCR6 PathHunter beta-arrestin | AID 602409, 2012 | actives 65% (n = 700) | inhibition, % at 20 µM | shares compounds with CXCR6 block;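 active = mean inhibition over four retests above 40%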;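 also: receptor stimulated with 10 nM CXCL16 agonist; beta-galactosidase fragment complementation upon beta-arrestin recruitment to receptor; plate controls were CXCL16 plus DMSO for no effect and DMSO without CXCL16 for full effect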
MOR ag counter – OPRM1 agonists via beta-arrestin recruitment, confirmation, counter-screen for mouse HTR2A agonist project, cell-based, luminescence, single concentration; activation, % at 9.3 µM; shares compounds with HTR2A ag; U2OS OPRM1 beta-arrestin PathHunter; DMSO 0%, DAMGO 9.3 µM 100%; actives 5.3% (n = 2,300); AID 624380, 2012;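 active = mean activation above the mean of DMSO-only wells plus 3 SD, cut at about 0.5% in these data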
HTR2A ag conf – mouse HTR2A agonists, beta-arrestin recruitment, confirmation, cell-based, luminescence, CHO-K1 PathHunter, triplicate; shares compounds with HTR2A ag; DMSO 0%, 30 µM serotonin 100%; activation, % at 7.6 µM; actives 19% (n = 2,300); AID 624381, 2012;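 active = mean activation across triplicates above the hit threshold derived in the original primary screen, cut at about 15% in these data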
* hit, by the source's call; . = no result given. Shown are actives, neighbours in structure and some others; about 1.5% of the full set was active somewhere.

SMILES | APJ antagonist | APJ ag | HTR2A ag | CCR6 antagonist | NTR1 ag | CXCR6 block | MOR ag counter | HTR2A ag conf | others
CCN(CC)C(=O)COc1cc(C)cc2oc(=O)c3c(c12)CCCC3 | -17 | -3 | 14* | 2 | 1 | 16 | 0 | -4
COc1cc(C[C@@H](C)N)c(OC)cc1I | 10 | -3 | 61* | -1 | -2 | 0 | 0 | 26*
CS(=O)(=O)NNP(=O)(NNS(C)(=O)=O)NC(=O)c1ccc(Br)cc1 | -25 | -7 | 0 | 0 | -1 | -2 | . | .
CN1C(=O)C(=Cc2ccc(N(C)C)c([N+](=O)[O-])c2)C(=O)N(C)C1=O | 10 | -4 | . | . | 2 | . | . | .
COC(=O)C1=C(C(=O)OC)C2OC1c1cc3ccccc3cc12 | . | . | -9 | 109* | . | 85* | . | . | CXCR6 confirm=91*
O=C(c1cc(Cl)cc(Cl)c1)N1Cc2ccccc2-n2nncc2C1 | . | . | 2 | . | . | 3 | . | .
CCN1C(=O)NC(=O)/C(=C\c2cn(CC(=O)N3CCCC3)c3ccccc23)C1=O | -22 | 1 | 8 | 11 | 3 | 7 | . | .
C#C[C@]1(O)CCC2C3C(=O)C=C4C(Cl)=CCC[C@]4(C)C3CC[C@@]21C (stereo partly drawn) | . | . | -4 | 10 | . | -8 | . | .
COc1ccc(/C=C/C(=O)NC(=S)N2C[C@H]3C[C@H](C2)c2cccc(=O)n2C3)cc1OC | -15 | -3 | -3 | 2 | -1 | 2 | . | .
Clc1ccccc1CNCCc1c[nH]c2ccccc12 | . | . | 23* | . | . | -1 | 1.1* | 51*
CNCCc1c[nH]c2ccc(O)cc12 | -6 | 2 | 59* | 0 | 0 | 2 | 0 | 141*
CN1CCC(c2c[nH]c3ccc(O)cc23)CC1 | . | . | 50* | 4 | . | -6 | 0 | 32*
COc1cccc(C2(O)CCN(CC(=O)Nc3nc(C)cs3)CC2)c1 | 10 | -2 | 2 | 16 | 1 | -2 | . | .
O=P(CN1CCN(c2ccccc2)CC1)(N1CCCCC1)N1CCCCC1 | 14 | 0 | 14* | 6 | 0 | 3 | 0 | 20*
Oc1cc2c(cc1CN1CCN(c3ccccc3)CC1)CCC2 | -10 | -5 | -5 | 22 | -1 | 0 | . | .
c1ccc2c(CCNCc3ccc4c(c3)OCO4)c[nH]c2c1 | 10 | -1 | 30* | -14 | -5 | -4 | 0 | 38*
COc1ccccc1CNCCc1cccc(Cl)c1 | . | . | 43* | . | . | 5 | 0 | 21*
O=C(O)c1nn(Cc2ccc(Cl)cc2)c2ccccc12 | . | . | 15* | . | . | 3 | 0 | 0
Cc1cc(C)cc(N2C(=O)NC(=O)/C(=C\C=C\c3ccco3)C2=O)c1 | . | . | 4 | 24 | . | 18 | . | .
CCc1ccc(CNCCc2c[nH]c3ccccc23)cc1 | 3 | -1 | 16* | -14 | 3 | -5 | 0 | 9
c1ccc(CNCCc2c[nH]c3ccccc23)cc1 | 16 | 0 | 41* | 1 | 1 | -7 | -1 | 20*
c1ccc(-c2cc(-c3ccccc3)[n+](-c3ccccc3)c(-c3ccccc3)c2)cc1 | -26 | 0 | 0 | 14 | 67* | -10 | . | . | NTR1 ag conf=65*
CCOC(=O)c1c(/N=C/C2C(=O)NC(=S)NC2=O)sc2c1CCC2 | . | . | 5 | 19 | . | 4 | . | .
O=C(C(Cc1ccccc1)NS(=O)(=O)c1ccc(F)cc1)N1CCC2(CC1)OCCO2 (stereo not drawn) | 13 | -2 | 17* | -17 | 0 | -4 | -1 | 1
CNCC(=O)c1ccc(O)c(O)c1 | . | . | 31* | . | . | -8 | 0 | 90*
SMILES | APJ antagonist | APJ ag | HTR2A ag | CCR6 antagonist | NTR1 ag | CXCR6 block | MOR ag counter | HTR2A ag conf | others
COC1CCC(OC2CC(C3(C)CCC4(CC(O)C(C)C(C(C)/C=C(\C)C(=O)C(C)CC(C)C(=O)O)O4)O3)OC3(OC(C4OC(O)(CO)C(C)CC4C)CC3C)C2C)OC1C (stereo not drawn) | . | . | -4 | 13 | . | 15 | . | .
O=c1c(C=NCc2cccs2)c(O)n(C2CCCCC2)c(=O)n1C1CCCCC1 | 7 | 7 | -1 | 11 | 30 | 7 | . | .
CC(NC(=O)Cc1cccc2ccccc12)C(=O)N1CCC(=O)CC1 (stereo not drawn) | 1 | -1 | -2 | -3 | 0 | -4 | . | .
COc1ccccc1CNCCc1ccc(F)cc1 | 15 | -3 | 32* | 8 | -1 | -1 | 0 | 9
Cc1ccc(-c2cc(-c3ccccc3)cc(-c3ccccc3)[n+]2-c2ccccc2)cc1 | -3 | 27 | 11 | -23 | 50* | -2 | . | . | NTR1 ag conf=82*
Cn1cccc1C1CCCN1CC(=O)Nc1ccc(C#N)c(Cl)c1 (stereo not drawn) | 1 | -8 | -1 | 8 | -1 | -8 | . | .
CC(C)CCNC(=O)c1c(N)n(CC2CCCO2)c2nc3ccccc3nc12 (stereo not drawn) | 19 | -5 | 1 | -3 | 43* | 2 | . | . | NTR1 ag conf=30
NCCc1c[nH]c2ccc(C(N)=O)cc12 | -1 | -2 | 28* | -1 | 1 | 1 | 0 | 15*
CC1=C(O)C(=O)C=C2C1=CC=C1C2(C)CCC2(C)C3CC(C)(C(=O)O)CCC3(C)CCC12C (stereo not drawn) | . | . | -7 | . | . | 64* | . | . | CXCR6 confirm=53*
Cc1ccc(-c2cc(-c3ccc(C)cc3)[n+](-c3ccccc3)c(-c3ccc(C)cc3)c2)cc1 | 7 | 12 | -4 | 18 | 34 | 20 | . | .

Assay outcomes from PubChem BioAssay.
